Consider 2 compounds from ChEMBL document CHEMBL2177069, “Novel peptidomimetic compounds containing redox active chalcogens and quinones as potential anticancer agents” (Eur J Med Chem, 2012).

Data set [1] relates to MCF7. As to the kind of experiment: Induction of Cell cycle arrest in human MCF7 cells assessed as G2/M phase cells at IC50 concentration after 24 hrs by PI-staining based flow cytometric analysis (reference value: 13%). It is filed as functional. A digest of the protocol:
(§1)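 MCF-7 cells (10^6) were treated for 24 h, with methanol as the vehicle control. Cells were fixed in cold 70% methanol at 4 °C for one day, washed with PBS, and permeabilized with 0.1% saponin in PBS. They were stained with propidium iodide plus RNase for 30 min. DNA content was read by flow cytometry, giving percentages of cells per cell-cycle phase.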

The subject of data set [2] is MCF7. As to the kind of experiment: Induction of Cell cycle arrest in human MCF7 cells assessed as S phase cells at IC50 concentration after 24 hrs by PI-staining based flow cytometric analysis (reference value: 19%). The format is functional. The procedure, abridged:
as §1
(In flow cytometry, cells or beads pass a laser one at a time.)

The subject of data set [3] is MCF7. As to the kind of experiment: Induction of Cell cycle arrest in human MCF7 cells assessed as G0/1 phase cells at IC50 concentration after 24 hrs by PI-staining based flow cytometric analysis (reference value: 68%). It is filed as functional. A digest of the protocol: as §1
A further data set has as its system PtK2. As to the kind of experiment: Induction of oxidative stress in potoroo PtK2 cells assessed as change in cell morphology after 24 hrs by immunofluorescence microscopic analysis. The format is functional, cell-based. To be noted: Potorous tridactylus. A digest of the protocol:
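PtK2 cells were grown on coverslips and treated once semi-confluent, for 24 h. Cells were fixed with 3.7% paraformaldehyde followed by 0.1% Triton X-100, or with cold methanol/acetone 50:50. Primary and secondary antibodies were applied for 45 min each: anti-GRP94 for ER, anti-α-tubulin. Actin was stained with phalloidin and nuclei with DAPI. Imaging was by fluorescence microscopy with a CCD camera.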

Data set [4] has as its system MCF7. As to the kind of experiment: Induction of oxidative stress in human MCF7 cells assessed as decrease in GSH level at 5 uM after 1 hr by DTNB assay relative to control. It is filed as functional. Further details: scale not given: the % may be the effect or the level left. A digest of the protocol:
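MCF-7 cells (10^6) were treated for 1 h at 37 °C, trypsinized, and washed twice with cold PBS. GSH was extracted with chilled 5% metaphosphoric acid at 4 °C for 2 h, then the lysate was centrifuged. Supernatant was mixed with 0.2 M sodium phosphate pH 8.0 and 0.04 mM DTNB for 10 min at room temperature. Absorbance was read at 412 nm against a reagent blank, and GSH was quantified from a standard curve.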

The test system of data set [5] is HUVEC. As to the kind of experiment: Induction of oxidative stress in human HUVEC cells assessed as increase in superoxide free radical production after 1 hr by DHE-based by fluorescence spectrophotometric analysis. It is filed as cell-based. The procedure, abridged: (§2)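 Cells were seeded at 10^5 per well and given graded compound concentrations for 1 h. They were then loaded with DHE or DCF probe for 30 min in the dark. Fluorescence was read immediately: DHE ex 540/em 600 nm; DCF ex 485/em 528 nm. Results were expressed as arbitrary units per 10^5 cells.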

Data set [6] deals with HUVEC. As to the kind of experiment: Induction of oxidative stress in human HUVEC cells assessed as increase in hydrogen peroxide free radical production after 1 hr by DCF-based fluorescence spectrophotometric analysis. The format is cell-based. The procedure, abridged: as §2
For data set [7], the system named is A-431. As to the kind of experiment: Induction of oxidative stress in human A431 cells assessed as increase in superoxide free radical production after 1 hr by DHE-based by fluorescence spectrophotometric analysis. The format is functional, cell-based. The procedure, abridged:
as §2

Data set [8] concerns A-431. As to the kind of experiment: Induction of oxidative stress in human A431 cells assessed as increase in hydrogen peroxide free radical production after 1 hr by DCF-based fluorescence spectrophotometric analysis. The format is functional, cell-based. The procedure, abridged: as §2

Active and inactive are the calls of the source. The rule behind the calls is not given here.

In the case of `CC1=C([Se]CC(OC(=O)[C@@H](CO)NC(=O)OC(C)(C)C)C(=O)NC(C)(C)C)C(=O)c2ccccc2C1=O` (stereo not given in full), the Activity in the data set with MCF7 [1] was 12%; with MCF7 [2], 7.7%; in the data set on MCF7 [3] it was 80%; in the data set with MCF7 [4], 59%. Further, the outcome with PtK2 was Active.
Take `CC1=C(SCCC(=O)OC(C[Se]C2=C(C)C(=O)c3ccccc3C2=O)C(=O)NCCCCCC(=O)OCc2ccccc2)C(=O)c2ccccc2C1=O` (stereo not given): the outcome in the data set with PtK2, in the data set with A-431 [7] and in the data set on A-431 [8] was Active. The Activity entry in the data set on HUVEC [5] and in the data set with HUVEC [6] was “Non-toxic” each time.
